A selection: hits, their analogues and other compounds. The true share with any hit is near 2.2%.
Neddyl block: inhibitors of human cullin neddylation. P61081+Q13564. TR-FRET cullin neddylation, biochemical. calls only at 25 µM. actives 0.58% (n = 360,000); in the data active = inhibition above about 36%
Tn7 DDE FP: DD(E)-Tn7 binding inhibition, primary FP screen | P02675 | FP displacement of FITC-Tn7 peptide from fibrin DD(E); 0% = median of compound wells per plate | inhibition, % at 8.3 µM | actives 0.13% (n = 370,000) | AID 720508;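 active = inhibition above the mean of compounds falling within the control limits plus 3 SD of them, cut at about 14% in these data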;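 note: 0% = plate median of compound wells and 100% = 10 µM Aha-Tn7 peptide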
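Also added: labelled Tn7 tracer, 0.1 µM; Assay system: human fibrin DD(E) protein; Amount: 2 µM fibrin DD(E); Schedule: 10 min compound pre-incubation, 3 h probe incubation at room temperature; Repeats: one replicate per compound; Read-out basis: percent inhibition; Measured by: fluorescence polarization of the labelled Tn7 tracer.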
MT1-MMP act inh: blocks activation of human MT1-MMP. P50281. actives 0.061% (n = 360,000). AID 651647. GFP/RFP ratio change, % at 20 µM. HT1080 RFP-PRO-GFP cells, GFP/RFP ratio fluorescence, overnight; percent of plate control window, DMSO zero;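 active = GFP/RFP ratio change of at least 30% with cell ATP level not reduced by more than half and red fluorescence within 50% of control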
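Material: RFP-PRO-GFP reporter HT1080 cells. Dosing: single-point 20 µM compound, 1% DMSO. Controls: DMSO and RFP-L50D-GFP cell wells. Timing: cells overnight before dosing, compound overnight, 37 °C, 5% CO2. Measure: GFP/RFP fluorescence ratio.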
Tn6 DDE FP: disrupts Tn6 cyclic peptide binding to fibrin D-Dimer-E complex; actives 0.21% (n = 370,000); Fibrin DD(E) TRITC-Tn6 fluorescence polarization displacement; inhibition, % at 8.3 µM; AID 720509;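 active = inhibition above a per-campaign cutoff: mean of compounds within control limits plus 3 SD, cut at about 15% in these data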;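 note: 0% = median of all compound wells on the plate and 100% = blocking peptide control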
proKLK7 act: activates the human kallikrein-7 zymogen. P49862. actives 0.9% (n = 370,000). AID 652039. purified proKLK7, EDANS-DABCYL substrate fluorescence; 100% is mature enzyme control, 0% vehicle. activation, % at 7 µM;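 active = activation above the mean of all tested compounds plus 3 SD, computed per campaign excluding outliers beyond control limits, cut at about 13% in these data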
Target sequence (P49862 whole entry, looked up): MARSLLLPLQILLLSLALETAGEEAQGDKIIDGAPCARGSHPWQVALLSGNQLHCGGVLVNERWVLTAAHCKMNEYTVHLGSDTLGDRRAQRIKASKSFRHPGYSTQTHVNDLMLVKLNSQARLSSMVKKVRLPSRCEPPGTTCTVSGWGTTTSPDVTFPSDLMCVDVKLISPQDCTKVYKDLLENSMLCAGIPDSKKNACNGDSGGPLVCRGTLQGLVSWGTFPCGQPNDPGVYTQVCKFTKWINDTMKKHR
SKN-1 inh: blocks SKN-1 activity in C. elegans; C. elegans VP596 Pgst-4::GFP/RFP ratio, acrylamide-induced, 24 h; inhibition, % at 21.8 µM; AID 624304; actives 0.49% (n = 360,000);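 active = interference check ratio from 0.5 to 1.5 plus GFP to RFP signal ratio inhibition reaching or exceeding a fixed threshold, cut at about 30% in these data, passing the limit was not always enough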
DDE Tn7 confirm: DD(E)-Tn7 binding inhibition, FP confirmation | actives 5% (n = 460) | FP displacement of TRITC-Tn7 peptide from DD(E); 0% set at plate's compound-well median | AID 720628 | inhibition, % at 8.3 µM | shares compounds with Tn7 DDE FP;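 active = inhibition above the campaign cutoff, the mean of compounds within control limits plus 3 SD, cut at about 14% in these data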;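 note: 100% = median FP of high control wells holding Aha-Tn7 inhibitor peptide; displacers lower polarization since freed probe rises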
Tn7 DDE ctr: counter-screen hit for Tn7 peptide-fibrin DD(E) binding disruption | shares compounds with Tn7 DDE FP | TRITC-Tn7 probe displacement, fluorescence polarization | inhibition, % at 8.3 µM | actives 3% (n = 460) | AID 720633;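 active = inhibition above the cutoff, the mean of compounds lying between the control bounds plus 3 SD of those compounds, cut at about 17% in these data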;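 note: 0% = median of compound sample wells and 100% = excess unlabeled Aha-Tn7 peptide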
* marks the source's active call; other numbers are inactive results; i = inactive; · = no result given.

SMILES	Neddyl block	Tn7 DDE FP	MT1-MMP act inh	Tn6 DDE FP	proKLK7 act	SKN-1 inh	DDE Tn7 confirm	Tn7 DDE ctr
O=C(O)c1ccccc1C1=Nc2ccc(O)cc2Oc2cc(O)ccc21	i	35*	-210	9	0	-26	5	-6
CCC(C)[C@H](NC(=O)[C@@H]1CSC2c3ccccc3C(=O)N21)C(=O)NCc1ccncc1 (stereo partly drawn)	i	0	0	-4	0	7	·	·
CCOC(=O)C(NC(=O)CCl)(Nc1sc(C)c(CC)c1C#N)C(F)(F)F (stereo not drawn)	i	4	-4	-11	0	-4	·	·
CCN(CC)c1ccc(C=C2C(=O)OC3(CCCCC3)OC2=O)cc1	i	1	1	-9	0	33	·	·
Cc1noc(C)c1C(=O)OC(C)C(=O)N1CCc2ccccc21 (stereo not drawn)	i	-4	4	-4	0	-13	·	·
Cc1cc(=O)n(Cc2ccco2)c(=S)[nH]1	i	16*	4	5	-1	0	-2	-8
CC1(C)CC2(CC(C)(C(=O)CSc3nc4ccccc4s3)OC2=O)C(=O)O1 (stereo not drawn)	i	18*	-1	-2	0	3	1	-10
COCCNC(=O)c1[nH]c(C(F)(F)F)nc1-c1ccccc1	i	15*	-2	2	0	3	8	2
CCCS(=O)(=O)n1nc(-c2ccc(C)cc2)cc1N	i	14*	-1	5	0	-13	-1	-2
Cc1cccc(NC(=O)CSc2nnnn2-c2ccc3c(c2)OCCO3)n1	i	15*	0	-6	0	-4	1	1
CC(=O)NC(c1ccccc1)c1nc(-c2cccc(C(=O)O)c2)cs1 (stereo not drawn)	i	-4	1	-2	1	7	·	·
COC(=O)c1cc(-c2ccc3c(c2)OCO3)nc2ccccc12	·	0	-3	2	2	-4	·	·
Cc1cccc(-n2c(N)c(C(=O)NCCN3CCOCC3)c3nc4ccccc4nc32)c1	·	0	·	-1	-65	·	·	·
CC1CCc2onc(C(=O)NCc3ccco3)c2C1 (stereo not drawn)	i	2	-12	-6	0	5	·	·
COc1cccc(N(CC(=O)Nc2cccnc2)S(C)(=O)=O)c1	i	-1	-6	0	0	1	·	·
Cc1cc(NS(=O)(=O)c2ccc(NC(=O)Cc3ccc([N+](=O)[O-])cc3)cc2)no1	i	14*	2	4	0	4	0	-2
O=C1NC(=S)SC1=Cc1cccs1	i	14*	3	8	0	16	-6	-8
Cc1c(NS(=O)(=O)c2cc([N+](=O)[O-])ccc2Cl)c(=O)n(-c2ccccc2)n1C	i	14*	3	0	1	-20	-6	-10
Cc1cc(C)n(-c2nc(-c3ccc(Cl)c(Cl)c3)cs2)n1	i	6	-2	-1	0	1	·	·
Cc1ccc(Cl)cc1-c1cc(C(=O)NCc2ccco2)[nH]n1	i	-4	3	-5	-1	14	·	·
COc1ccc(NC(=O)CCCSc2ccccc2)cc1S(N)(=O)=O	i	-5	1	-3	0	-8	·	·
N#CC1=C(N)Oc2n[nH]c(-c3ccc(F)cc3)c2C1c1cccc(OC(=O)N2CCOCC2)c1 (stereo not drawn)	i	15*	2	7	0	8	5	-3
